SUMO1-SIM PPI: alters human SUMO1 binding to SIM partners; SUMO1 binding to a labelled peptide, TR-FRET, 1 h; P63165; AID 602429; inhibition, % at 20 µM; actives 0.33% (n = 360,000); in the data active means inhibition above about 37%
DNMT1 inh: DNMT1 (human) enzyme inhibition. P26358. inhibition (reported as % activation of signal), % at 10 µM. AID 588458. DNMT1 molecular beacon, Hinp1I cleavage, fluorescence. actives 0.83% (n = 360,000); in the data active means inhibition above about 50%
LMPTP inh: LMPTP (human) inhibition; P24666; recombinant LMPTP-A, OMFP fluorogenic substrate, fluorescence intensity; inhibition, % at 20 µM; actives 0.22% (n = 360,000);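 active means compounds that cut the enzyme signal by at least half of the control window in the single-dose screen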;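 further: plate controls were DMSO wells with enzyme plus substrate for no effect and substrate without enzyme for full effect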
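Test system – LMPTP-A phosphatase enzyme · Quantity – 0.625 nM LMPTP-A final · Reagent – OMFP substrate, 400 µM final · Dosing – one test concentration per compound, 20 µM, with 3% DMSO overall · Timing – 50 min enzyme reaction at room temperature, protected from light · Detection – fluorescence intensity · Controls – substrate-only low control, DMSO enzyme-plus-substrate high control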
STEP block: blocks human striatal-enriched tyrosine phosphatase; P54829; recombinant STEP, OMFP fluorogenic substrate, fluorescence; inhibition, % at 20 µM; actives 0.25% (n = 360,000); AID 588621;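 active means inhibition at 20 µM, scaled per plate between control wells, above about 37%, limit read from the data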;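 further: 0% = DMSO with enzyme and substrate and 100% = substrate only without enzyme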
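Assay system: isolated STEP enzyme / Timing: 20 min at room temperature, dark / Doses: 20 µM, 1% DMSO / Technique: fluorescence intensity, excitation 480 nm, emission 540 nm / Reagent: fluorogenic phosphatase substrate OMFP at 25 µM final / Measure: percent inhibition scaled to no-enzyme and uninhibited-enzyme controls, plate-pattern corrected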
Scp1 inh: blocks human Scp-1 phosphatase activity; Q9GZU7; Recombinant Scp1, phosphopeptide, malachite green phosphate absorbance; inhibition, % at 20 µM; actives 0.88% (n = 340,000);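 active means inhibition above about 50% at 20 µM, limit read from the data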;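 further: plate controls were DMSO wells with enzyme for no effect and wells lacking enzyme for full effect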
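Assay system: SCP-1 catalytic fragment, aa 76-261 | Buffer or medium: Tris acetate buffer pH 5.5 with MgCl2 and Tween-20 | Compound: One concentration, 20 µM, with 1.0% DMSO | Also added: Phospho 17-mer peptide substrate | Signal: Absorbance at 630 nm | Incubation: 45 min enzyme reaction at room temperature | Measure: % inhibition of SCP-1 phosphate liberation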
NadD inh: blocks S. aureus nicotinate mononucleotide adenylyltransferase; purified NadD enzyme, colorimetric absorbance read-out; inhibition, % at 20 µM; actives 0.78% (n = 360,000); AID 602399; in the data active means inhibition above about 26%
Beacon interf DR: beacon fluorescence artifact, dose response counter-screen; molecular beacon fluorescence, spectral interference counter-screen; 200 tested, under 10 active; shares compounds with DNMT1 inh; IC50, µM; call rule not given here
DNMT1 inh conf: confirmation of human DNMT1 inhibitors | shares compounds with DNMT1 inh | DNMT1 molecular beacon HinP1I cleavage, fluorescence | inhibition, % at 10 µM | actives 8% (n = 2,300);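 active means average inhibition of at least 30% in the single-concentration confirmation test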
Beacon interf: counter-screen for DNMT1 inhibitors: spectral interference; activation (fluorescence interference), % at 10 µM; AID 602387; actives 1% (n = 2,300); shares compounds with DNMT1 inh; DNMT1 molecular beacon spectral interference counterscreen, fluorescence 485/520;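 active means activation of at least 30% at 10 µM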;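 further: DNMT1 catalytic domain with a HinP1I cleavage step and a FAM/dabcyl DNA beacon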
Starred values were filed as active, the others as inactive. Compounds with a hit are over-represented: about 2.3% of the library has one in this group of screens.

Screening Cc1ccc(C(=O)Nc2nc(-c3ccc([N+](=O)[O-])cc3)cs2)o1 returned SUMO1-SIM PPI -8, DNMT1 inh 51*, LMPTP inh 11, STEP block -3, Scp1 inh -10, NadD inh 1, DNMT1 inh conf 5 and Beacon interf 2.
`C=CCn1c(C)cc(C(=O)COC(=O)/C=C/c2cccc(OC)c2)c1C` gave SUMO1-SIM PPI -1, DNMT1 inh -2, LMPTP inh 3, STEP block 3, Scp1 inh -9 and NadD inh -6.
Screening CC1(C(=O)NS(=O)(=O)Cc2cccc(Cl)c2)CCN1C(=O)c1ccc(C2CCCCC2)cc1 (configuration not stated) returned SUMO1-SIM PPI 5, DNMT1 inh 78*, LMPTP inh -1, STEP block 0, NadD inh 7, DNMT1 inh conf 4 and Beacon interf 3.
Screening Cn1c(=O)c(C(=O)CN2CCCc3ccccc32)c(N)n(Cc2ccccc2)c1=O returned SUMO1-SIM PPI -18, DNMT1 inh -1, LMPTP inh 5, STEP block -3, Scp1 inh -3 and NadD inh 18.
For S=C(Nc1ccc(Cl)cc1)Nc1ccc2c(c1)OCCO2 the results were SUMO1-SIM PPI 13, DNMT1 inh 72*, LMPTP inh 1, STEP block -2, Scp1 inh 1, NadD inh -1, DNMT1 inh conf 2 and Beacon interf 3.
For O=C(Nc1ccc(-c2cn3ccccc3n2)cc1)c1ccc(Cl)cc1 the results were SUMO1-SIM PPI 3, DNMT1 inh 53*, LMPTP inh 36, STEP block 9, Scp1 inh -1, NadD inh 12, DNMT1 inh conf 3 and Beacon interf 8.
COc1ccc2c(c1)c1c(c(=O)n(-c3ccc(C)cc3)c(=O)n1CC(=O)NCC1CCCO1)n2C (configuration not stated) was read as SUMO1-SIM PPI -17, DNMT1 inh 98*, LMPTP inh 0, STEP block -1, NadD inh 1, DNMT1 inh conf 2 and Beacon interf 2.
Screening Cc1ccnc(NC(c2ccccc2)c2ccc3cccnc3c2O)c1 (configuration not stated) returned SUMO1-SIM PPI -11, DNMT1 inh -10, LMPTP inh 3, STEP block 3, Scp1 inh -15 and NadD inh 4.
Screening O=C(c1ccc2c(=O)n3c(nc2c1)CCC3)N1CCN(S(=O)(=O)c2cccc(F)c2)CC1 returned SUMO1-SIM PPI 4, DNMT1 inh 79*, LMPTP inh -1, STEP block 0, Scp1 inh -5, NadD inh 1, DNMT1 inh conf -10 and Beacon interf 3.
For CC1(C)Nc2ccccc2C(=O)N1NC(=O)c1ccccc1 the results were SUMO1-SIM PPI -1, DNMT1 inh 1, LMPTP inh 1, STEP block 1, Scp1 inh -5 and NadD inh 8.
`OC[C@@H]1CN(CCN2CCOCC2)C[C@H](n2cnc3c(NC4CCC4)ncnc32)O1` gave SUMO1-SIM PPI 1, DNMT1 inh 3, LMPTP inh -1, STEP block -1 and NadD inh 2.
`O=C(O)C1Nc2c(Cl)cc(Cl)c(Cl)c2C2C=CCC12` (configuration not stated) gave SUMO1-SIM PPI 63*, DNMT1 inh 83*, LMPTP inh 70*, STEP block 12, Scp1 inh 63*, NadD inh 24, Beacon interf DR >99, DNMT1 inh conf 85* and Beacon interf 0.
`C(=C\c1ccccc1)/CN1CCN(C(c2nnnn2Cc2ccccc2)C2CC2)CC1` (configuration not stated) gave SUMO1-SIM PPI 2, DNMT1 inh 4, LMPTP inh 0, STEP block -1 and NadD inh -4.
